According to ChEMBL document CHEMBL1154352, “Toll-like receptor 7 selective synthetic oligoribonucleotide agonists: synthesis and structure-activity relationship studies” (J Med Chem, 2009):
Calls of active or inactive are those of the source. No cut-off for these calls is given here.

What was measured:
[1] = target: Toll-like receptor 3 (Homo sapiens) (UniProt O15455); assay: Activation of human TLR3 expressed in HEK293 assessed as induction of NF-kappaB activity reporter gene assay; format: cell-based
[2] = target: T1, Toll-like receptor 8 (Homo sapiens) (UniProt Q9NR97); assay: Activation of human TLR8 expressed in HEK293XL assessed as fold induction of NF-kappaB activity at 50 ug/ml after 18 hrs by reporter gene assay relative to control
T1 sequence (whole entry): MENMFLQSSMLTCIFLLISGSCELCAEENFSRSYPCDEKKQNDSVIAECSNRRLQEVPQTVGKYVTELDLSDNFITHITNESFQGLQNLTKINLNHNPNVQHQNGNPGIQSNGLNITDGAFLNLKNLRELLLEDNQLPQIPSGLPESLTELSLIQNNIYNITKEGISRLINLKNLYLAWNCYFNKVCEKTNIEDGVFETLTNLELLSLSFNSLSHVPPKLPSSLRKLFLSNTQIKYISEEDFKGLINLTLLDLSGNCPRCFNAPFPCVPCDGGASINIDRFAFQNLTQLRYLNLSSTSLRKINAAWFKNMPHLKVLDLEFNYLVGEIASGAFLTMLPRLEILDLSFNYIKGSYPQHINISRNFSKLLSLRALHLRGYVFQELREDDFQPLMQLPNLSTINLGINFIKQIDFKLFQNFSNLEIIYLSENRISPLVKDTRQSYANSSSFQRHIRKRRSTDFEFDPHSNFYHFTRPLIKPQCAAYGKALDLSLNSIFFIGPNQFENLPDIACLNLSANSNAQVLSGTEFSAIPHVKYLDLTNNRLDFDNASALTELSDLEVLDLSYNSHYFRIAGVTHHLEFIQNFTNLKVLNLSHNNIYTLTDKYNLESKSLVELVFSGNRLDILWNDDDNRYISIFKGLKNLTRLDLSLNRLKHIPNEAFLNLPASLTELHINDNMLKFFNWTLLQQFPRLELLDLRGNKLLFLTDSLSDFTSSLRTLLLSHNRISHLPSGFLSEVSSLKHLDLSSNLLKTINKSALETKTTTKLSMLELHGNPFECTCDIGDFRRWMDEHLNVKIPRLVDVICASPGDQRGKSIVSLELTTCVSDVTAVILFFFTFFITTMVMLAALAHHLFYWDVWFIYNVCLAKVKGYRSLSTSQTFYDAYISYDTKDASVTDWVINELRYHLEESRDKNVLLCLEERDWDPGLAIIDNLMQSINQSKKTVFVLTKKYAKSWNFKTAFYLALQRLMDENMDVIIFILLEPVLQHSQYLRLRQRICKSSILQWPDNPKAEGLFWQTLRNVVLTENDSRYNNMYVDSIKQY
How it was run: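 HEK293 cells stably expressing human TLR7 or TLR8, transiently transfected with SEAP reporter plasmid; medium replaced, SIMRA compounds added, 18 h incubation. Supernatant SEAP measured by QuantiBlue; expressed as fold increase in NF-κB activity over PBS control. Tabulated data at 50 μg/mL, representative of three independent experiments.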

Splenocyte [3] = assay: Immunomodulatory activity in C57BL/6 mouse splenocytes bearing TLR7 receptor assessed as IL12 release at 100 ug/ml after 24 hrs by ELISA; format: functional, cell-based
How it was run: (§1)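 C57BL/6 splenocytes in RPMI 1640 with 10% FBS, penicillin/streptomycin, 2 mM L-glutamine, plated at 5 × 10^6 cells/mL; compounds in PBS added, 37 °C for 24 h. Supernatant IL-12 and IL-6 by ELISA; representative of three independent experiments.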

PBMC [4] = assay: Immunomodulatory activity in human PBMC assessed as induction of IFN-alpha at 100 ug/ml after 24 hrs
[5] = Metabolic stability in human serum assessed as full length product remaining after 10 mins by HPLC; format: ADME, cell-free; conditions: read-out: Stability
How it was run: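 About 0.5 A260 units compound in 1% human serum in PBS, 37 °C; aliquot taken at 10 min, analysed by anion-exchange HPLC for percent intact full-length product.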

Homo sapiens = species on record: Homo sapiens; assay: Ratio of human TLR7 activity to human TLR8 activity
How it was run: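 TLR7/TLR8 ratio computed from fold NF-κB (SEAP reporter) activation in HEK293 cells stably expressing human TLR7 versus TLR8, compounds at 50 μg/mL, 18 h exposure; representative of three independent experiments.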

PBMC [6] = assay: Immunomodulatory activity in human PBMC assessed as induction of IL12 at 100 ug/ml after 24 hrs; format: functional, cell-based
How it was run: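 Human PBMCs plated at 5 × 10^6 cells/mL; compounds dissolved in PBS added at various concentrations, 37 °C for 24 h. Supernatant cytokines/chemokines quantified with human Luminex multiplex kit.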

Splenocyte [7] = assay: Immunomodulatory activity in C57BL/6 mouse splenocytes bearing TLR7 receptor assessed as IL6 release at 100 ug/ml after 24 hrs by ELISA; format: functional, cell-based; how it was run: as §1

Toll-like receptor 3 (Homo sapiens), sequence (O15455 whole entry): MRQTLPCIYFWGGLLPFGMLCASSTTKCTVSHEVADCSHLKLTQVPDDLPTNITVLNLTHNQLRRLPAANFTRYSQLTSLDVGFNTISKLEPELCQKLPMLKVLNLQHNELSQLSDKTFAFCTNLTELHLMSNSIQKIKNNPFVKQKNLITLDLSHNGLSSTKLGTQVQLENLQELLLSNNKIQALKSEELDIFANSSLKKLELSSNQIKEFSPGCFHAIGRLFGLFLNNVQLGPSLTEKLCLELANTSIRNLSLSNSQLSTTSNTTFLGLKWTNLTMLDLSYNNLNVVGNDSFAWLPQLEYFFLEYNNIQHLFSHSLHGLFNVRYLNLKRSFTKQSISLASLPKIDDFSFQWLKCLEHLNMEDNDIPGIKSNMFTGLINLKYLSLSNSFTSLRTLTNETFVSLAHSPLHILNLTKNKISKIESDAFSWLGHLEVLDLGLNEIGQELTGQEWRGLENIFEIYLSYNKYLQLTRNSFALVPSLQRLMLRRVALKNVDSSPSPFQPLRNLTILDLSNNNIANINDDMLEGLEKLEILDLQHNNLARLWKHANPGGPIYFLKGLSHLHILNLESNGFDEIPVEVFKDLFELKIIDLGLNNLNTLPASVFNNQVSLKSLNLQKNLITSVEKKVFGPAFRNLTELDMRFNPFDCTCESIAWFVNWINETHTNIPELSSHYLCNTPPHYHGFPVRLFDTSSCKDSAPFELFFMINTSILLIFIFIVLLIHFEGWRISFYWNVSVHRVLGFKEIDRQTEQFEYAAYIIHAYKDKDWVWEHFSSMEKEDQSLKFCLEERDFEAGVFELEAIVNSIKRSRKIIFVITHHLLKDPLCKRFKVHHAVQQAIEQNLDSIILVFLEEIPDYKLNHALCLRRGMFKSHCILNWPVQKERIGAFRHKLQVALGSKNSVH

SMILES | Activity [1] | fold change (FC) [2] | Activity (Splenocyte [3]) | IFN-alpha (PBMC [4]) | remaining at 10 min [5] | Ratio (Homo sapiens) | Activity (PBMC [6]) | Activity (Splenocyte [7])
Nc1ccn([C@@H]2O[C@H](COP(=O)(S)O[C@H]3[C@@H](O)[C@H](n4cnc5c(N)ncnc54)O[C@@H]3CO)[C@@H](OP(=O)(S)OC[C@H]3O[C@@H](n4ccc5c(=O)[nH]c(N)nc54)[C@H](O)[C@@H]3OP(=O)(S)OC[C@H]3O[C@@H](n4ccc(N)nc4=O)[C@H](O)[C@@H]3OP(=O)(S)OC[C@H]3O[C@@H](n4ccc(=O)[nH]c4=O)[C@H](O)[C@@H]3OP(=O)(S)OC[C@H]3O[C@@H](n4ccc5c(=O)[nH]c(N)nc54)[C@H](O)[C@@H]3OP(=O)(S)OC[C@H]3O[C@@H](n4cnc5c(N)ncnc54)[C@H](O)[C@@H]3OP(=O)(S)OC[C@H]3O[C@@H](n4ccc5c(=O)[nH]c(N)nc54)[C@H](O)[C@@H]3OP(=O)(S)OC[C@H]3O[C@@H](n4ccc(N)nc4=O)[C@H](O)[C@@H]3OP(=O)(S)OC[C@H]3O[C@@H](n4ccc(=O)[nH]c4=O)[C@H](O)[C@@H]3OP(=O)(S)OC[C@H]3O[C@@H](n4ccc(=O)[nH]c4=O)[C@H](O)[C@@H]3OP(=O)(S)OCC(O)COP(=O)(S)O[C@H]3[C@@H](O)[C@H](n4ccc(=O)[nH]c4=O)O[C@@H]3COP(=O)(S)O[C@H]3[C@@H](O)[C@H](n4ccc(=O)[nH]c4=O)O[C@@H]3COP(=O)(S)O[C@H]3[C@@H](O)[C@H](n4ccc(N)nc4=O)O[C@@H]3COP(=O)(S)O[C@H]3[C@@H](O)[C@H](n4ccc5c(=O)[nH]c(N)nc54)O[C@@H]3COP(=O)(S)O[C@H]3[C@@H](O)[C@H](n4cnc5c(N)nc(N)nc54)O[C@@H]3COP(=O)(S)O[C@H]3[C@@H](O)[C@H](n4ccc5c(=O)[nH]c(N)nc54)O[C@@H]3COP(=O)(S)O[C@H]3[C@@H](O)[C@H](n4ccc(=O)[nH]c4=O)O[C@@H]3COP(=O)(S)O[C@H]3[C@@H](O)[C@H](n4ccc(N)nc4=O)O[C@@H]3COP(=O)(S)O[C@H]3[C@@H](O)[C@H](n4ccc5c(=O)[nH]c(N)nc54)O[C@@H]3COP(=O)(S)O[C@H]3[C@@H](O)[C@H](n4ccc(N)nc4=O)O[C@@H]3COP(=O)(S)O[C@H]3[C@@H](O)[C@H](n4cnc5c(N)ncnc54)O[C@@H]3CO)[C@H]2O)c(=O)n1 (some centres undefined) | inactive | 0.9 | Active | 188 pg/mL | 78% | 29.6 | 2240 pg/mL | Active
Nc1ccn([C@@H]2O[C@H](COP(=O)(S)O[C@H]3[C@@H](O)[C@H](n4cnc5c(N)ncnc54)O[C@@H]3COP(=O)(S)O[C@H]3[C@@H](O)[C@H](n4cnc5c(N)ncnc54)O[C@@H]3CO)[C@@H](OP(=O)(S)OC[C@H]3O[C@@H](n4ccc(=O)[nH]c4=O)[C@H](O)[C@@H]3OP(=O)(S)OC[C@H]3O[C@@H](n4ccc(=O)[nH]c4=O)[C@H](O)[C@@H]3OP(=O)(S)OC[C@H]3O[C@@H](n4ccc5c(=O)[nH]c(N)nc54)[C@H](O)[C@@H]3OP(=O)(S)OC[C@H]3O[C@@H](n4cnc5c(N)ncnc54)[C@H](O)[C@@H]3OP(=O)(S)OC[C@H]3O[C@@H](n4ccc5c(=O)[nH]c(N)nc54)[C@H](O)[C@@H]3OP(=O)(S)OC[C@H]3O[C@@H](n4ccc(N)nc4=O)[C@H](O)[C@@H]3OP(=O)(S)OC[C@H]3O[C@@H](n4ccc(=O)[nH]c4=O)[C@H](O)[C@@H]3OP(=O)(S)OC[C@H]3O[C@@H](n4ccc(=O)[nH]c4=O)[C@H](O)[C@@H]3OP(=O)(S)OCC(O)COP(=O)(S)O[C@H]3[C@@H](O)[C@H](n4ccc(=O)[nH]c4=O)O[C@@H]3COP(=O)(S)O[C@H]3[C@@H](O)[C@H](n4ccc(=O)[nH]c4=O)O[C@@H]3COP(=O)(S)O[C@H]3[C@@H](O)[C@H](n4ccc(N)nc4=O)O[C@@H]3COP(=O)(S)O[C@H]3[C@@H](O)[C@H](n4ccc5c(=O)[nH]c(N)nc54)O[C@@H]3COP(=O)(S)O[C@H]3[C@@H](O)[C@H](n4cnc5c(N)ncnc54)O[C@@H]3COP(=O)(S)O[C@H]3[C@@H](O)[C@H](n4ccc5c(=O)[nH]c(N)nc54)O[C@@H]3COP(=O)(S)O[C@H]3[C@@H](O)[C@H](n4ccc(=O)[nH]c4=O)O[C@@H]3COP(=O)(S)O[C@H]3[C@@H](O)[C@H](n4ccc(=O)[nH]c4=O)O[C@@H]3COP(=O)(S)O[C@H]3[C@@H](O)[C@H](n4ccc(N)nc4=O)O[C@@H]3COP(=O)(S)O[C@H]3[C@@H](O)[C@H](n4cnc5c(N)ncnc54)O[C@@H]3COP(=O)(S)O[C@H]3[C@@H](O)[C@H](n4cnc5c(N)ncnc54)O[C@@H]3CO)[C@H]2O)c(=O)n1 (some centres undefined) | inactive | 1 | Active | 106 pg/mL | 82% | 20.1 | 527 pg/mL | Active
Nc1ccn([C@@H]2O[C@H](COP(=O)(S)O[C@H]3[C@@H](O)[C@H](n4cnc5c(N)ncnc54)O[C@@H]3COP(=O)(S)O[C@H]3[C@@H](O)[C@H](n4ccc5c(=O)[nH]c(N)nc54)O[C@@H]3COP(=O)(S)O[C@H]3[C@@H](O)[C@H](n4ccc(=O)[nH]c4=O)O[C@@H]3COP(=O)(S)O[C@H]3[C@@H](O)[C@H](n4ccc(=O)[nH]c4=O)O[C@@H]3COP(=O)(S)O[C@H]3[C@@H](O)[C@H](n4cnc5c(N)ncnc54)O[C@@H]3COP(=O)(S)O[C@H]3[C@@H](O)[C@H](n4cnc5c(N)ncnc54)O[C@@H]3CO)[C@@H](OP(=O)(S)OC[C@H]3O[C@@H](n4ccc5c(=O)[nH]c(N)nc54)[C@H](O)[C@@H]3OP(=O)(S)OC[C@H]3O[C@@H](n4ccc(N)nc4=O)[C@H](O)[C@@H]3OP(=O)(S)OC[C@H]3O[C@@H](n4ccc(=O)[nH]c4=O)[C@H](O)[C@@H]3OP(=O)(S)OC[C@H]3O[C@@H](n4ccc(=O)[nH]c4=O)[C@H](O)[C@@H]3OP(=O)(S)OCC(O)COP(=O)(S)O[C@H]3[C@@H](O)[C@H](n4ccc(=O)[nH]c4=O)O[C@@H]3COP(=O)(S)O[C@H]3[C@@H](O)[C@H](n4ccc(=O)[nH]c4=O)O[C@@H]3COP(=O)(S)O[C@H]3[C@@H](O)[C@H](n4ccc(N)nc4=O)O[C@@H]3COP(=O)(S)O[C@H]3[C@@H](O)[C@H](n4ccc5c(=O)[nH]c(N)nc54)O[C@@H]3COP(=O)(S)O[C@H]3[C@@H](O)[C@H](n4ccc(N)nc4=O)O[C@@H]3COP(=O)(S)O[C@H]3[C@@H](O)[C@H](n4cnc5c(N)ncnc54)O[C@@H]3COP(=O)(S)O[C@H]3[C@@H](O)[C@H](n4ccc5c(=O)[nH]c(N)nc54)O[C@@H]3COP(=O)(S)O[C@H]3[C@@H](O)[C@H](n4ccc(=O)[nH]c4=O)O[C@@H]3COP(=O)(S)O[C@H]3[C@@H](O)[C@H](n4ccc(=O)[nH]c4=O)O[C@@H]3COP(=O)(S)O[C@H]3[C@@H](O)[C@H](n4cnc5c(N)ncnc54)O[C@@H]3COP(=O)(S)O[C@H]3[C@@H](O)[C@H](n4cnc5c(N)ncnc54)O[C@@H]3CO)[C@H]2O)c(=O)n1 (some centres undefined) | inactive | 0.3 | Active | 193 pg/mL | 80% | 69.7 | 340 pg/mL | Active
